Experimental findings from article PMC4475445 (Journal of immunology (Baltimore, Md. : 1950), 2015) are described below.

The test system of data set [1] is BMMΦ. As to the kind of experiment: Apoptosis assay. Conditions: wild-type and Btk-/-Tec-/- BMMΦ, several doses, Figure S2D. In kind it is cell-based. The method, boiled down:
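Bone marrow was flushed from femurs and tibias of 6–15-week-old mice, red cells were lysed, and the cells were filtered and plated at 7.5 × 10^5 cells/ml. Cells were grown in DMEM with 10% heat-inactivated FBS, 10 mM Hepes and 10% CMG 12-14 conditioned medium as the M-CSF source, and re-plated on day 5. Apoptosis was scored by annexin V/7-AAD staining and flow cytometry.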

For data set [2], the system named is BMMΦ. As to the kind of experiment: TLR-dependent cytokine secretion. In kind it is cell-based, mouse. Conditions: 30 min pretreatment, then LPS or CpG 16 h; wild-type and Btk-/-Tec-/- BMMΦ.
Data set [3] addresses T1, ITK (Homo sapiens, UniProt Q08881).
T1 sequence (Q08881 1-620): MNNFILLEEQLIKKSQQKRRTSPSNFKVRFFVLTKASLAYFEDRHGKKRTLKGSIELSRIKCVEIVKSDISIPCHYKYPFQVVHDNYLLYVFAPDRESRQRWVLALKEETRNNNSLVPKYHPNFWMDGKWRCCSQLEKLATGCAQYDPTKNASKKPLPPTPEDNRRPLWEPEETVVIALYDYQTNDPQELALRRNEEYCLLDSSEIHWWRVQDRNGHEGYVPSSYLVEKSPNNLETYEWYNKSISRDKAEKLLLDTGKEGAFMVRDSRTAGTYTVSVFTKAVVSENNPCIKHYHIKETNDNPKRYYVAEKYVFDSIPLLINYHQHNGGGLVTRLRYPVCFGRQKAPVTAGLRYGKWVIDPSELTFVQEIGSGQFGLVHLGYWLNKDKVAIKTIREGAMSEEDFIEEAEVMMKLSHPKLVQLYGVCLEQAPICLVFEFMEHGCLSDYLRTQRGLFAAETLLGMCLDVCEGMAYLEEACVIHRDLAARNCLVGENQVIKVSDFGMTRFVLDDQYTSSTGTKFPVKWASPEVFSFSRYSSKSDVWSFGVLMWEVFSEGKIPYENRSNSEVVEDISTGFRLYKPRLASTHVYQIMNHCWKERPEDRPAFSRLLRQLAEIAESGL
As to the kind of experiment: HotSpot radioisotope kinase assay. The data set is classed as biochemical. An outline of the steps:
(§1)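 Radiometric HotSpot assay with P81 filter capture. Kinase was added to freshly prepared substrate with cofactors and preincubated 30 min at room temperature, then started with 33P-ATP, with ATP at Km or 10× Km. Reactions ran 2 hr at room temperature; unreacted phosphate was washed off with 0.1% phosphoric acid. Test compound: 10 doses, […] serial dilution from 10 μM. Duplicates; staurosporine positive control.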

Data set [4] concerns the target Btk (Homo sapiens, UniProt Q06187). In words: HotSpot radioisotope kinase assay. The data set is classed as biochemical. The method, boiled down: as §1
In data set [5] the target is T2, Bmx (Homo sapiens, UniProt P51813).
T2 sequence (P51813 1-675): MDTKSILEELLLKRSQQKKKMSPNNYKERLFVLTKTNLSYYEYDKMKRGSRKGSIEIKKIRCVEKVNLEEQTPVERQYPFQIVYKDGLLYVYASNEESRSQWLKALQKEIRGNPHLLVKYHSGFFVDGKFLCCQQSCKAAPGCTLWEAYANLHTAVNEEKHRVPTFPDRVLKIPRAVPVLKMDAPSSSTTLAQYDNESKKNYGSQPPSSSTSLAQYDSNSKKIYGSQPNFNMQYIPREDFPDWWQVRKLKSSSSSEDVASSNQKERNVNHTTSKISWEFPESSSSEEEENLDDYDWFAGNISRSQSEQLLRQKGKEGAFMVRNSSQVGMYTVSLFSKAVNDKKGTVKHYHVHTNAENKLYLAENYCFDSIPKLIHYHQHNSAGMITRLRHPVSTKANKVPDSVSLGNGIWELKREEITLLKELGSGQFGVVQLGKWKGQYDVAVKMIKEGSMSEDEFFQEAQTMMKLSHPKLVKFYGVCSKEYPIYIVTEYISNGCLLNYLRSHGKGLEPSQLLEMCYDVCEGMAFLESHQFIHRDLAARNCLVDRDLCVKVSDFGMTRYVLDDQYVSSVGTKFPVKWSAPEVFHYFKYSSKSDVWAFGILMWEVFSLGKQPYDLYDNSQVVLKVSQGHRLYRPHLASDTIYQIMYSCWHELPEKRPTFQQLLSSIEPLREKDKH
In words: HotSpot radioisotope kinase assay. In kind it is biochemical. The method, boiled down: as §1

In data set [6] the target is T3, Tec (Homo sapiens, UniProt P42680).
T3 sequence (P42680 1-631): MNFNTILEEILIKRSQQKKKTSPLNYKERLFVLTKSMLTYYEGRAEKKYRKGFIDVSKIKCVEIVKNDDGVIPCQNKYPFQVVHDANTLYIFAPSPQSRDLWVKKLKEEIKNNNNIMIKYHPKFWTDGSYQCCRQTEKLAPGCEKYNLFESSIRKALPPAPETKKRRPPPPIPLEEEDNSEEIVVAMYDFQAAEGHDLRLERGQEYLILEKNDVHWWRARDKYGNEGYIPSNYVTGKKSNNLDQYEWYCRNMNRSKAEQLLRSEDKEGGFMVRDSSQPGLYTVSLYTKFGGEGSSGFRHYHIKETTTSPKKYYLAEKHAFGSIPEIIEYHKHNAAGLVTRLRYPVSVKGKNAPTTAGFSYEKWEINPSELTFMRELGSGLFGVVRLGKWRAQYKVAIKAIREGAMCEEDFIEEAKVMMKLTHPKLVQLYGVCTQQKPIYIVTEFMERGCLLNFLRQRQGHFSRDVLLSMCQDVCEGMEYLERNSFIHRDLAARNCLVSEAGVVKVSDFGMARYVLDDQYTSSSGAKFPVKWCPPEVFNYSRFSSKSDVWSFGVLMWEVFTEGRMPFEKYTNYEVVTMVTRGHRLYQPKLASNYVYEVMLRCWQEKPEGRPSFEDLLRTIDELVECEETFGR
As to the kind of experiment: HotSpot radioisotope kinase assay. In kind it is biochemical. An outline of the steps:
as §1

Data set [7] deals with Tec kinases. As to the kind of experiment: Kinase selectivity panel. In kind it is biochemical. The following applies: 1μM test concentration, 10 μM 33P-ATP; Supplemental Table 2. The method, boiled down:
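Test compound was dissolved in DMSO and tested at 1 μM final. Each kinase was added to fresh substrate with cofactors in reaction buffer and preincubated 30 min at room temperature. Reactions were started with 10 μM 33P-ATP and ran 2 hr at room temperature. After termination, unreacted phosphate was washed off with 0.1% phosphoric acid and bound label was read by P81 filtration. Run in duplicate; 10 μM staurosporine positive control.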

The term IC50 denotes the point on the concentration scale where inhibition reaches its midpoint. High values mean a need for much substance, low ones inhibition by little substance.

Molecules are shown by their SMILES.

Btk, sequence (Q06187 whole entry): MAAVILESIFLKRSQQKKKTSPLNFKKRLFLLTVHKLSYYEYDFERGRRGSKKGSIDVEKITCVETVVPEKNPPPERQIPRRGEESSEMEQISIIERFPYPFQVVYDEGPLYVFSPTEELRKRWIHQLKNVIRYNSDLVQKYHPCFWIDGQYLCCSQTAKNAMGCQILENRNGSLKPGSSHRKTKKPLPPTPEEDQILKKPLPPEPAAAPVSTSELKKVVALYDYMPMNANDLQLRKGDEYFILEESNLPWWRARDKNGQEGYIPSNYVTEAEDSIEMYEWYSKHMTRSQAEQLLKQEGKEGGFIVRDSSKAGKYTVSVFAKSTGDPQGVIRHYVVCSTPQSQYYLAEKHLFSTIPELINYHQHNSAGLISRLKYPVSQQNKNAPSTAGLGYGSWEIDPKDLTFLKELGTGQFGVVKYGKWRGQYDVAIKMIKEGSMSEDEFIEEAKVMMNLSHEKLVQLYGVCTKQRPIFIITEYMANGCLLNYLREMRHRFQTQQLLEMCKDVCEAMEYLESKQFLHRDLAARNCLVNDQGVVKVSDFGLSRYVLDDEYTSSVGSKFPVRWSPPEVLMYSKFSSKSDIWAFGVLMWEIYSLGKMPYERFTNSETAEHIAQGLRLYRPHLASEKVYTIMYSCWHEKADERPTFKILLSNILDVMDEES

As for `C=CC(=O)Nc1cccc(Nc2nc(Nc3ccc(OCCOC)cc3)ncc2F)c1` [CC-292], the “Percentage of dead (7-AAD positive) or apoptotic (Annexin V positive) cells” value in data set [1] was “did not alter”. In data set [2], the “TLR-dependent secretion of IL6” value is reported as “decreased” and the “TLR-dependent secretion of TNF” value is given as “decreased”.

Take `C=CC(=O)Nc1cccc(Nc2nc(Nc3ccc(OCCOC)c(F)c3)ncc2F)c1` [Compound1, N-(3-((5-fluoro-2-((3-fluoro-4-(2-methoxyethoxy)phenyl)amino)pyrimidin-4-yl)amino)phenyl)acrylamide]: the IC50 in data set [3] came to 172 nM; in data set [4] it was 12.5 nM; in data set [5], 2.1 nM; in data set [6] it was 22 nM. Moreover, the Kinase selectivity result in data set [7] was “highly selective for Tec kinases”.
